Data reported in ChEMBL document CHEMBL4257453, “Identification of karanjin isolated from the Indian beech tree as a potent CYP1 enzyme inhibitor with cellular efficacy via screening of a natural product repository” (Medchemcomm, 2018).

How the values were obtained:
CYP1A2 = molecular target: T1, CYP1A2 (Homo sapiens, UniProt P05177); assay: Inhibition of recombinant human CYP1A2 expressed in baker's yeast-derived microsomes (Sacchrosomes) at 10 uM using 3-cyano-7-ethoxycoumarin substrate by EROD assay relative to control; format: ADME; conditions: probe 3-cyano-7-ethoxycoumarin
T1 sequence (P05177 whole entry): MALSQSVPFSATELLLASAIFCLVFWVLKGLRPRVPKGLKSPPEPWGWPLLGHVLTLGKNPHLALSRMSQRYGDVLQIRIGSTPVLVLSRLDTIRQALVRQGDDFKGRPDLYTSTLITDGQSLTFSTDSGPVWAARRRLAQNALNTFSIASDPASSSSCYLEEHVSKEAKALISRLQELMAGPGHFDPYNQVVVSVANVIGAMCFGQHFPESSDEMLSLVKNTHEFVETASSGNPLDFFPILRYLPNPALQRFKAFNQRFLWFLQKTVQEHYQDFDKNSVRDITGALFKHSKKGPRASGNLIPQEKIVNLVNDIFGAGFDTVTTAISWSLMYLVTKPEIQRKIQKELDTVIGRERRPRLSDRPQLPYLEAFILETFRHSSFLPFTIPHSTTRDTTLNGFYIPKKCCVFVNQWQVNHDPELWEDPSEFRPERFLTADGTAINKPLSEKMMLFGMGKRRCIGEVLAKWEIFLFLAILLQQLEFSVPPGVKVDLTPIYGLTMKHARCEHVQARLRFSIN
How it was run: (§1)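 Yeast microsomes carrying recombinant CYP (Sacchrosomes). Substrates per isoform are 7-ethoxyresorufin, 3-cyano-7-ethoxycoumarin, EOMCC or dibenzylfluorescein, read as endpoint fluorescence. Background from compound-only wells without enzyme is subtracted. Independent triplicate runs; α-naphthoflavone positive control.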

CYP2D6 = CYP2D6 (Homo sapiens, UniProt P10635); assay: Inhibition of recombinant human CYP2D6 expressed in baker's yeast-derived microsomes (Sacchrosomes) at 10 uM using 7-ethoxy-methyloxy-3-cyanocoumarin substrate by EROD assay relative to control; format: ADME; conditions: probe 7-ethoxy-methyloxy-3-cyanocoumarin
CYP2D6, sequence (P10635 whole entry): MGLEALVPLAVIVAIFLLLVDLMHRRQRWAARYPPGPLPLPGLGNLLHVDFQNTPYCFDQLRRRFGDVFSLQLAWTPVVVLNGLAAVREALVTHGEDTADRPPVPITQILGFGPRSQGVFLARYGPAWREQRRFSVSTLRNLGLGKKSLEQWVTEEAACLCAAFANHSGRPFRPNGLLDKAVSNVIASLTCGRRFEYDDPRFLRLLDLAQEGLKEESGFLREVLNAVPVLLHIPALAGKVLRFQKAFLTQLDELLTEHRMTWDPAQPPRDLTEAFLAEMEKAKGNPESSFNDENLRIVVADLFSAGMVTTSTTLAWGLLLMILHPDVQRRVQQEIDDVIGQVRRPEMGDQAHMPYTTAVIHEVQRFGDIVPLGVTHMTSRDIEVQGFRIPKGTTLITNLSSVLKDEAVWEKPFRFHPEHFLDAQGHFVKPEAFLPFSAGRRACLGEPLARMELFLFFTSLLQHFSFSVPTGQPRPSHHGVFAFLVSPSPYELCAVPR
How it was run: as §1, with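 “(Sacchrosomes). […]” for “(Sacchrosomes).”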

CYP1A1 = molecular target: T2, CYP1A1 (Homo sapiens, UniProt P04798); assay: Inhibition of human recombinant CYP1A1 expressed in HEK293 cells at 10 uM using 7-ethoxyresorufin substrate preincubated for 30 mins followed by substrate addition and measured after 60 mins by fluorescence assay relative to control; format: cell-based; conditions: HEK293 cells expressing human recombinant CYP1A1, probe 7-ethoxyresorufin
T2 sequence (P04798 whole entry): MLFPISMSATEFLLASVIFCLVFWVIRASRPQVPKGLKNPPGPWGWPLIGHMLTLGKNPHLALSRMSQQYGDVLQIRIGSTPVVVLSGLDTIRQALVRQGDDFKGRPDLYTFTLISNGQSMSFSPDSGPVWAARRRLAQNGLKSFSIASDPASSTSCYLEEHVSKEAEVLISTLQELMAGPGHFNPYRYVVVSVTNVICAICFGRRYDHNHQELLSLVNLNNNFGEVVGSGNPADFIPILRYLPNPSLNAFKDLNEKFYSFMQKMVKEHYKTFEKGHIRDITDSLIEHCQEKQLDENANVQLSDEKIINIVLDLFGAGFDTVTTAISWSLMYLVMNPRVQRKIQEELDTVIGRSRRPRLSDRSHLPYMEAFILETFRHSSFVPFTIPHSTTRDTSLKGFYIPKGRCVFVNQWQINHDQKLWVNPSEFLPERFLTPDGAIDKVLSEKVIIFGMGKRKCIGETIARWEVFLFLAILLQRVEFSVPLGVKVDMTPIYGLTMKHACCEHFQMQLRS
How it was run: (§2)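 HEK293 cells adapted to suspension and transiently transfected with pcDNA3.1 plasmids carrying the individual CYP; 100×10^3 cells per well in triplicate. […] Fluorogenic substrate is then added at 5 μM and fluorescence read for 60 min.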

Cytochrome P450 1A2 = molecular target: T3, Cytochrome P450 1A2 (Homo sapiens, UniProt P05177); assay: Inhibition of human recombinant CYP1A2 expressed in HEK293 cells using 3-cyano-7-ethoxycoumarin substrate preincubated for 30 mins followed by substrate addition and measured after 60 mins by fluorescence assay relative to control; format: ADME, cell-based; how it was run: as §2
T3 sequence (P05177 whole entry): T1 sequence (P05177 whole entry)

Cytochrome P450 1B1 = molecular target: T4, Cytochrome P450 1B1 (Homo sapiens, UniProt Q16678); assay: Inhibition of human recombinant CYP1B1 expressed in HEK293 cells using 7-ethoxyresorufin substrate substrate preincubated for 30 mins followed by substrate addition and measured after 60 mins by fluorescence assay relative to control; format: ADME, cell-based; how it was run: as §2
T4 sequence (Q16678 whole entry): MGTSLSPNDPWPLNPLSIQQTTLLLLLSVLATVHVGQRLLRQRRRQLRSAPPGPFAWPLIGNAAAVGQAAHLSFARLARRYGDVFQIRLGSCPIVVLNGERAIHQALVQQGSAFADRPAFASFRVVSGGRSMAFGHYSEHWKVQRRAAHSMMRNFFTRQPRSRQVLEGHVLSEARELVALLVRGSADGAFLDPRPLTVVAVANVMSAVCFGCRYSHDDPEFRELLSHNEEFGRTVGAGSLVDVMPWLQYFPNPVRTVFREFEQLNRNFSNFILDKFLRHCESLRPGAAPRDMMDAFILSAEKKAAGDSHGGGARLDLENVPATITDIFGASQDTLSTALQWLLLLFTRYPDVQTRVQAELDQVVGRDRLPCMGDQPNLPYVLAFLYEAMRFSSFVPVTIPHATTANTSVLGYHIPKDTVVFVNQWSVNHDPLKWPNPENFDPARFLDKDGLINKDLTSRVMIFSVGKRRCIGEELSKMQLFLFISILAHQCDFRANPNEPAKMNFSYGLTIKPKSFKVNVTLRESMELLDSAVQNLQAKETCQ

Cytochrome P450 2C9 = Cytochrome P450 2C9 (Homo sapiens, UniProt P11712); assay: Inhibition of human recombinant CYP2C9 expressed in HEK293 cells using 3-cyano-7-ethoxycoumarin substrate substrate preincubated for 30 mins followed by substrate addition and measured after 60 mins by fluorescence assay relative to control; format: ADME, cell-based; how it was run: as §2
Cytochrome P450 2C9, sequence (P11712 whole entry): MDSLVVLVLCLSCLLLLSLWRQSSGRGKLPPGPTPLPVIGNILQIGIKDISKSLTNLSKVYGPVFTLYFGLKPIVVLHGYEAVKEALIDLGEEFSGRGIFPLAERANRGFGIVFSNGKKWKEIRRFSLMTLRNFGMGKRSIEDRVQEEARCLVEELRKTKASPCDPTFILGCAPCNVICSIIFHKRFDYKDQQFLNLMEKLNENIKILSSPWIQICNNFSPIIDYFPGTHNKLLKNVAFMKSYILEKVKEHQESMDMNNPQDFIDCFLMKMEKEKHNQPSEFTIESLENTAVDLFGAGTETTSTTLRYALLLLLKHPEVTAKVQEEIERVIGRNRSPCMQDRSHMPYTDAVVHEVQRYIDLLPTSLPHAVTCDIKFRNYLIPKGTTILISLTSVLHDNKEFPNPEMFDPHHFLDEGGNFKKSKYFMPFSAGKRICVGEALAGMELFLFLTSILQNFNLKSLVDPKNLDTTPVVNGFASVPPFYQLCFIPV

Cytochrome P450 3A4 = Cytochrome P450 3A4 (Homo sapiens, UniProt P08684); assay: Inhibition of human recombinant CYP3A4 expressed in HEK293 cells using dibenzylfluorescein substrate substrate preincubated for 30 mins followed by substrate addition and measured after 60 mins by fluorescence assay relative to control; format: ADME, cell-based
Cytochrome P450 3A4, sequence (P08684 whole entry): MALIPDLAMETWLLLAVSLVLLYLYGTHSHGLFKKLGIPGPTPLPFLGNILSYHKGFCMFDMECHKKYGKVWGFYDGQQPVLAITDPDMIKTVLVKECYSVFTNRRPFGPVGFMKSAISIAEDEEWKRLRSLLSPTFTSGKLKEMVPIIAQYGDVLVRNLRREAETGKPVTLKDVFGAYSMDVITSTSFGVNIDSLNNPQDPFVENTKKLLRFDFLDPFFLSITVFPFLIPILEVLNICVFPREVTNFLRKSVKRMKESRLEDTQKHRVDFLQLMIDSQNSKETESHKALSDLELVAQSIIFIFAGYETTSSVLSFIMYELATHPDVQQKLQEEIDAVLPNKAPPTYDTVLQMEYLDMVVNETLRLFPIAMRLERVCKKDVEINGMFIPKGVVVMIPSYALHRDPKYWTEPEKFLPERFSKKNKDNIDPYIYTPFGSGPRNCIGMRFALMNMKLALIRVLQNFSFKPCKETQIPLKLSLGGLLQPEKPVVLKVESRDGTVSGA
How it was run: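 HEK293 cells adapted to suspension and transiently transfected with pcDNA3.1 plasmids carrying the individual CYP; 100×10^3 cells per well in triplicate. Fluorogenic substrate is then added at 5 μM and fluorescence read for 60 min.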

Homo sapiens = species on record: Homo sapiens; assay: Selectivity index, ratio of IC50 for inhibition of human recombinant CYP1B1 expressed in HEK293 cells by fluorescence assay to IC50 for inhibition of human recombinant CYP1A1 expressed in HEK293 cells by fluorescence assay; format: cell-based
How it was run: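 HEK293 suspension cells transiently transfected with pcDNA3.1/CYP1B1 or pcDNA3.1/CYP1A1, 100×10^3 cells per well in triplicate. Compound (1 nM to 30 μM) preincubated 30 min at 37 °C, 8% CO2. 7-Ethoxyresorufin then added at 5 μM, and resorufin fluorescence (EROD) read over 60 min. IC50 taken from concentration-response for each isoform; index = CYP1B1 IC50 / CYP1A1 IC50.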

With COc1c2ccoc2cc2oc(=O)ccc12 [BERGAPTEN] the inhibition at 10 µM (CYP1A2) was 73%, the inhibition at 10 µM (CYP2D6) was 9% and the inhibition at 1 h, 10 µM (CYP1A1) was 91%. It also gave an IC50 (Cytochrome P450 1A2) of 0.09 µM, a Ki (Cytochrome P450 1A2) of 0.06 µM and an IC50 (Cytochrome P450 1B1) of 15.3 µM. The IC50 (Cytochrome P450 2C9) was greater than 10 µM, the IC50 (Cytochrome P450 3A4) was greater than 10 µM and the Ratio IC50 (Homo sapiens) was 192.

COc1c2ccoc2c(OC)c2oc(=O)ccc12 [ISOPIMPINELLIN] showed an inhibition at 10 µM (CYP1A2) of 62%, an inhibition at 10 µM (CYP2D6) of 0% and an inhibition at 1 h, 10 µM (CYP1A1) of 91%. The IC50 (Cytochrome P450 1A2) was 0.04 µM, the Ki (Cytochrome P450 1A2) was 0.028 µM and the IC50 (Cytochrome P450 1B1) was 6.38 µM. For the same compound, the IC50 (Cytochrome P450 2C9) was greater than 10 µM, the IC50 (Cytochrome P450 3A4) was greater than 10 µM and the Ratio IC50 (Homo sapiens) was 319.
